High-throughput results from PubChem.
The list is a sample of the results.
PGC1a acetyl up = compounds raising PGC1a acetylation signal, primary screen, PGC1a modulator project, cell-based, U2OS, AlphaScreen, signal-increasing mode | activation, % at 15.6 µM | AID 651723, 2012 | hit rate 0.21% among 350,000 | overnight;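 active = every replicate reaching activation of at least 50%, whatever the mean replicate activation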;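 also: hits raise the AlphaScreen acetylation signal above neutral controls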
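System – flag-PGC1a/GCN5 U2OS cells · Quantity – 7000 U2OS cells per well · Signal – AlphaScreen proximity luminescence, anti-acetyl-lysine antibody · Schedule – overnight compound treatment, 37 °C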
Large screens that a line does not name were inactive.

COc1ccc2c3c([nH]c2c1)[C@H](CO)N(C(=O)c1ccncc1)CC31CN(C(=O)c2ccncc2)C1	none
O=C(Nc1cccc(OC(F)(F)F)c1)c1ccc(-c2cccnc2)c2ccoc12	PGC1a acetyl up 58.7
COCCCNC(=O)c1ccc(Cn2c(=O)c3ccccc3n(Cc3ccccc3C)c2=O)cc1	none
COC(=O)c1ccc[n+](CC(=O)c2ccc(Br)cc2)c1	none
O=C(C/C=N/OCc1c(Cl)cccc1Cl)c1cnc(-c2ccccc2)s1	none
Cc1ccc(CN(C(=O)Cn2nnc3ccccc32)C(C(=O)NCc2ccco2)c2cccs2)cc1 (configuration not stated)	none
Cc1ccc(O)c(NC(=O)c2ccc3c(c2)C(=O)N(CC(C)C)C3=O)c1	none
COc1ccc2c(c1)CC/C(=C/c1cc(OC)c(OC)c(OC)c1)C2=O	none
COc1ccc(CCCNC(=O)C2(C)Cc3c(-c4ccc5c(c4)OCO5)ccnc3O2)cc1 (configuration not stated)	PGC1a acetyl up 54
Cc1c(Cl)cccc1NS(=O)(=O)c1ccc2c(c1)C1C=CCC1C(c1ccc(C(=O)O)cc1)N2 (configuration not stated)	none
COCC(=O)N1C[C@@H](C)[C@@H](OC)CN(C)C(=O)c2ccc(NC(=O)c3cnccn3)cc2OC[C@@H]1C	none
CCS(=O)(=O)c1ccc(O)c(NC(=O)COc2ccc(Br)cc2)c1	none
CC(/C=C1\SC(=O)N(CCCC(=O)O)C1=O)=C\c1ccccc1	none
COCC#Cc1cnc2c(c1)C(=O)N([C@H](C)CO)C[C@@H](C)[C@@H](CN(C)C(=O)c1cccnc1)O2	none
COCC(=O)OCC(=O)Nc1cc(C(C)(C)C)nn1-c1ccccc1	none
O=C1Nc2cc(S(=O)(=O)N3CCCC3)ccc2N2CCCC12 (configuration not stated)	PGC1a acetyl up 95
O=C(CCCCCN1C(=O)c2cccc3cccc(c23)C1=O)NCc1cccnc1	PGC1a acetyl up 494
O=C(NC(=S)N1CCN(Cc2ccccc2)CC1)c1cccnc1	none
Cc1coc2cc3oc(=O)c(CCC(=O)NC4CC4)c(C)c3cc12	PGC1a acetyl up 57.0
CCCOC1CCCN(C(=O)c2cc(Cl)c(Cl)cc2C(=O)O)C1 (configuration not stated)	PGC1a acetyl up 87
CN(C)CCNC(=O)c1cccc2c(-c3ccc(F)c(F)c3)coc12	PGC1a acetyl up 78.1
C[C@@H]1CN([C@H](C)CO)C(=O)c2cc(C#CC(C)(C)O)cnc2O[C@H]1CN(C)C(=O)c1ccccc1F	none
O=C1C(N2CCOCC2)=C(n2nnc3ccccc32)C(=O)c2ccccc21	none
COc1cc(Cn2c(N)c(C#N)c3nc4ccccc4nc32)cc(OC)c1	PGC1a acetyl up 51.6
C=CCNC(=O)c1ccc(CN2CCC(Cc3ccccc3)CC2)cc1	none
C[C@@H]1CN([C@@H](C)CO)C(=O)c2c(c3ccccc3n2C)-c2ccccc2CO[C@@H]1CN(C)C(=O)[C@H](C)c1ccccc1	PGC1a acetyl up 115
O=CNc1ccc2c(c1)Cc1cc([N+](=O)[O-])ccc1-2	PGC1a acetyl up 54
C[C@H](CO)N1C[C@H](C)[C@@H](CN(C)Cc2ccc(C(F)(F)F)cc2)Oc2ccc(NS(=O)(=O)c3ccc(F)cc3)cc2C1=O	none
Cc1ccc(-n2cccc2C(=S)N=P(N(C)C)(N(C)C)N(C)C)cc1	none
CC(C)c1ccc(-c2nnn(CC(=O)N3CCCCC3)n2)cc1	none
CCc1ccc(N/C(SCc2ccccc2C)=C(/C#N)C(=O)NCc2ccco2)cc1	PGC1a acetyl up 84
COc1ccc(-n2c(=O)c3c4c(sc3n3c(=S)[nH]nc23)CCC4)cc1	PGC1a acetyl up 234.3
O=c1c2c3c(sc2n2cnnc2n1Cc1ccccc1)CN(Cc1ccccc1)CC3	PGC1a acetyl up 73
CN1CCN(C(=O)CSc2nc(-c3cccs3)cc(-c3cccs3)c2C#N)CC1	PGC1a acetyl up 61
COc1ccc(N=C2C(=Nc3ccc(OC)cc3)N(c3ccc(OC)cc3)C(=S)N2C(=O)c2ccc(OC)cc2)cc1	none
Cc1nn(-c2ccccc2)c(Cl)c1C(=O)N1CCN(c2ncnc3c2cnn3-c2ccccc2)CC1	none
C[C@H](CO)N1C[C@H](C)[C@H](CN(C)S(C)(=O)=O)Oc2ncc(-c3cc4ccccc4o3)cc2C1=O	none
Cc1ccc(S(=O)(=O)Nc2ccc3c(c2)C(=O)N([C@H](C)CO)C[C@@H](C)[C@@H](CN(C)C(=O)NC(C)C)OCCCC[C@H](C)O3)cc1	none
CCOC(=O)C1=C(C)N=C2SC(C(=O)OC)=CC(=O)N2C1c1cccc(OC)c1 (configuration not stated)	none
CCc1c(C(=O)NC2CCCCC2)[nH]c(C)c1C(C)=O	none
COc1ccc(C(=O)C(CN2CCCC2)c2ccccc2)cc1 (configuration not stated)	PGC1a acetyl up 166.8
CC1=CCC2C(=O)N(c3cccc(C(=O)NCc4ccccc4)c3)C(=O)C2C1 (configuration not stated)	none
O=C(Oc1ccc[nH]c1=O)c1cc([N+](=O)[O-])cc([N+](=O)[O-])c1	none
CCN(CC)S(=O)(=O)c1cccc(-c2nnc(SCc3ncc(-c4ccccc4)o3)n2C)c1	none
Cc1cc(C)c2c(=O)[nH]n(C3CCCCCC3)c2n1	none
O=C(CNc1cccc([N+](=O)[O-])c1)N/N=C/c1ccc([N+](=O)[O-])o1	PGC1a acetyl up 92
COc1ccc2c3c([nH]c2c1)[C@@H](CO)N(C(=O)c1ccccc1)CC31CCN(S(=O)(=O)c2cccs2)CC1	none
Nc1cc2nsnc2cc1Br	none
CN1CC=C2C(C#N)=C(N)C(C#N)(C#N)C(CCc3ccccc3)C2C1 (configuration not stated)	none
CCOc1c(Br)cc(/C=C2/SC(=O)N(CC(=O)N3CCCC3)C2=O)cc1OC	PGC1a acetyl up 96
COc1ccc(C)cc1NS(=O)(=O)c1ccc(NC(=O)CN(c2cc([N+](=O)[O-])ccc2C)S(C)(=O)=O)cc1	PGC1a acetyl up 474.1
COCC(=O)N1CC(=O)N2[C@@H](CO)[C@H](c3ccc(-c4ccncc4)cc3)[C@@H]2C1	none
CCOC(=O)CC(S(=O)(=O)c1ccccc1)S(=O)(=O)c1ccccc1	PGC1a acetyl up 96
O=C(Nc1ccc(OC(=O)c2ccccc2)c(-c2nc3ccccc3s2)c1)c1ccccc1	PGC1a acetyl up 106
Cc1cccc(Oc2nccc(C(F)(F)F)c2C(=O)Nc2ccc(F)cc2F)c1	none
CCOC(=O)C1=C(NC(=O)c2ccc(Br)o2)Nc2ccccc2N=C1	none
O=C(c1ccc(NC(=O)C2(c3ccccc3)CCOCC2)cc1)N1CCOCC1	none
CO[C@@H]1CN(C)C(=O)c2cc(NS(=O)(=O)c3ccc(Cl)cc3)ccc2OC[C@H](C)N(C)C[C@H]1C	none
CCC(=O)NCc1c(C)c(C)n(Cc2ccccc2)c1-n1cccc1	none
OCCN(Cc1ccccc1)CC1CCCCC1	none
CO[C@@H]1CN(C)C(=O)c2cc(NC(=O)c3ccc4c(c3)OCO4)ccc2OC[C@@H](C)N(CC2CC2)C[C@H]1C	none
COC(=O)Nc1ccc(S(=O)(=O)N(CCO)CC(F)(F)C(F)F)cc1	PGC1a acetyl up 62
CN(C)C(=O)C[C@@H]1C=C[C@@H](NS(=O)(=O)c2ccccc2)[C@@H](CO)O1	none
Cc1ccc(NC(=S)c2ccncc2)c(C)c1	PGC1a acetyl up 164.2
CCc1nc(SCC(=O)N2c3ccccc3Sc3ccccc32)c2ccccc2n1	none
C[C@H](CO)N1C[C@H](C)[C@H](CN(C)S(=O)(=O)c2ccc(F)cc2)Oc2ccc(NS(=O)(=O)c3cn(C)cn3)cc2C1=O	none
O=C(c1cc(-c2ccccc2)nc2ccccc12)N1N=C(C(F)F)CC1(O)C(F)F (configuration not stated)	none
